The values that follow come from ChEMBL document CHEMBL1125928, “Isoprenyl phosphinylformates: new inhibitors of squalene synthetase” (J Med Chem, 1991).

The target of data set [1] is T1, Squalene synthase (Rattus norvegicus, UniProt Q02769).
T1 sequence (Q02769 whole entry): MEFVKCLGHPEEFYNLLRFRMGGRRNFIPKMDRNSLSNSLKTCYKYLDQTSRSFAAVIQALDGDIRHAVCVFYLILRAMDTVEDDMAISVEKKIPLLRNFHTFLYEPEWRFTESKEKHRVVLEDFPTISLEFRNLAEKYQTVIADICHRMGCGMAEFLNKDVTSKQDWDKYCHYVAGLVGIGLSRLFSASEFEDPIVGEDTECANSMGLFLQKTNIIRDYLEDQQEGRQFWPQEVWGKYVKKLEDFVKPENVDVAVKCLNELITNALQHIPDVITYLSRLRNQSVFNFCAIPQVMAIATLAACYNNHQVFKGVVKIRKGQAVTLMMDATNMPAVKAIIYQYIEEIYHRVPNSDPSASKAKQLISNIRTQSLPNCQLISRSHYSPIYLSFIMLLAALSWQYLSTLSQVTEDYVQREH
The data set can be described thus: Inhibitory activity against liver microsomal Squalene synthase. The following applies: read-out: I50.

Data set [2] is filed under the species Homo sapiens. The data set can be described thus: Compound was tested for the inhibition of cholesterol biosynthesis from [14C]- acetate in freshly isolated from human skin fibroblasts; inactive at 100 uM. It is filed as functional, organism-based.
The species named for data set [3] is Rattus norvegicus. The data set can be described thus: Compound was tested for the inhibition of cholesterol biosynthesis from [14C]- acetate in freshly isolated rat hepatocytes. The format is functional. To be noted: Hepatocyte, read-out: I50.
For data set [4], the species on record is Homo sapiens. Put plainly: Compound was tested for the inhibition of cholesterol biosynthesis from [14C]- acetate in freshly isolated from human skin fibroblasts. The format is functional, organism-based. The following applies: read-out: I50.
Data set [5] is filed under the species Rattus norvegicus. The data set can be described thus: Compound was tested for the inhibition of cholesterol biosynthesis from [14C]- acetate in freshly isolated rat hepatocytes; inactive at 200 uM. It is filed as functional. The following applies: hepatocyte.
The target of data set [6] is T1, Squalene synthase. The data set can be described thus: Inhibitory activity against microsomal squalene synthase.
Data set [7] is filed under the species Homo sapiens. The data set can be described thus: Compound was tested for the inhibition of cholesterol biosynthesis from [14C]- acetate in freshly isolated from human skin fibroblasts; inactive at 30 uM. The format is functional.
The species entered for data set [8] is Homo sapiens. Put plainly: Compound was tested for the inhibition of cholesterol biosynthesis from [14C]- acetate in freshly isolated from human skin fibroblasts; inactive at 15 uM. The format is functional, organism-based.
For data set [9], the species on record is Homo sapiens. The data set can be described thus: Compound was tested for the inhibition of cholesterol biosynthesis from [14C]- acetate in freshly isolated from human skin fibroblasts; inactive at 300 uM. The format is functional, organism-based.
Compound in data set [10]: CC(C)=CCC/C(C)=C/CC/C(C)=C/COP(=O)(O)OP(=O)(O)O
Put plainly: Competitive inhibitory activity against microsomal Squalene synthase. A digest of the protocol: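 Rat microsomal enzyme; inhibitor at 0, 2.5, 10 and 30 μM against FPP varied from 5 to 50 μM, with NADPH held saturating at 0.9 mM. Inhibition type and Ki were taken from double-reciprocal (Lineweaver-Burk) plots of the kinetic data.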

With `CC(C)=CCC/C(C)=C/CC/C(C)=C/CCCOP(=O)(O)C(=O)O`, the IC50 at Squalene synthase [1] is 41.6 µM.
As for `CC(C)=CCC/C(C)=C/CC/C(C)=C/CCP(=O)([O-])CC(=O)[O-].[K+].[K+]`, the I50 result in the data set filed under Homo sapiens [2] is recorded as “Inactive”. Besides, the IC50 in the data set listed under Rattus norvegicus [3] worked out at 71 µM.
For `CCOC(=O)P(=O)(O)OCC/C=C(\C)CC/C=C(\C)CCC=C(C)C`, the IC50 amounted to 12 µM in the data set listed under Homo sapiens [4], 9 µM in the data set filed under Rattus norvegicus [3] and 106 µM on Squalene synthase [1].
In the case of `CC(C)=CCC/C(C)=C/CC/C(C)=C/CCP(=O)(O)CP(=O)(O)O`, the I50 result in the data set listed under Homo sapiens [2] and in the data set listed under Rattus norvegicus [5] was “Inactive” each time. This molecule registered a Ki at Squalene synthase [6] of 10 µM.
On to `CC(C)=CCC/C(C)=C/CC/C(C)=C/CCP(=O)([O-])C(=O)[O-].[Na+].[Na+]`, for which the IC50 came to 5.7 µM in the data set filed under Rattus norvegicus [3] and 100 µM on Squalene synthase [1]. Also, the I50 entry in the data set filed under Homo sapiens [7] is on record as “Inactive”.
For the molecule `CCOC(=O)P(=O)(O)CCC/C=C(\C)CC/C=C(\C)CCC=C(C)C`, the IC50 is 2.2 µM in the data set listed under Homo sapiens [4], 24 µM in the data set filed under Rattus norvegicus [3] and 112 µM at Squalene synthase [1].
`CC(C)=CCC/C(C)=C/CC/C(C)=C/CCC[PH](=O)O`: on Squalene synthase [1], the IC50 was found to be 197 µM.
As to `CC(C)=CCC/C(C)=C/CC/C(C)=C/CCOP(=O)([O-])C(=O)[O-].[Na+].[Na+]`, the I50 result in the data set listed under Homo sapiens [8] was “Inactive”. Moreover, the IC50 stood at 6 µM in the data set filed under Rattus norvegicus [3] and 8.7 µM at Squalene synthase [1].
As for `CC(C)=CCC/C(C)=C/CC/C(C)=C/COP(=O)(O)CC(=O)O`, the IC50 amounted to 273 µM in the data set filed under Rattus norvegicus [3] and 86 µM on Squalene synthase [1].
With `CC(C)=CCC/C(C)=C/CC/C(C)=C/CCCP(=O)([O-])C(=O)[O-].[Na+].[Na+]`, the I50 result in the data set filed under Homo sapiens [9] is on record as “Inactive”. Also, the IC50 in the data set filed under Rattus norvegicus [3] amounted to 30 µM; at Squalene synthase [1], 31.8 µM.

B1: Squalene synthase (Rattus norvegicus), Q02769 (protein)
chain: MEFVKCLGHPEEFYNLLRFRMGGRRNFIPKMDRNSLSNSLKTCYKYLDQTSRSFAAVIQALDGDIRHAVCVFYLILRAMDTVEDDMAISVEKKIPLLRNFHTFLYEPEWRFTESKEKHRVVLEDFPTISLEFRNLAEKYQTVIADICHRMGCGMAEFLNKDVTSKQDWDKYCHYVAGLVGIGLSRLFSASEFEDPIVGEDTECANSMGLFLQKTNIIRDYLEDQQEGRQFWPQEVWGKYVKKLEDFVKPENVDVAVKCLNELITNALQHIPDVITYLSRLRNQSVFNFCAIPQVMAIATLAACYNNHQVFKGVVKIRKGQAVTLMMDATNMPAVKAIIYQYIEEIYHRVPNSDPSASKAKQLISNIRTQSLPNCQLISRSHYSPIYLSFIMLLAALSWQYLSTLSQVTEDYVQREH
As for B1, the Km in [10] was found to be 12.7 µM.
